Test results taken from ChEMBL document CHEMBL1129584, “3,3-Dialkyl- and 3-alkyl-3-benzyl-substituted 2-pyrrolidinones: a new class of anticonvulsant agents” (J Med Chem, 1996).

Tests used:
[1] = target: GABA-A receptor; anion channel; experiment: Binding affinity for Gamma-aminobutyric acid A receptor from rat brain in the presence of radioligand [35S]- TBPS
Summary of the method: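 [35S]TBPS displacement in rat brain membranes (picrotoxin site of GABA-A receptors). Compounds dissolved in DMSO, final DMSO ≤2.5%. IC50 from at least three experiments in triplicate, mean ± SEM.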

[2] = Neurotoxicity in mice was assessed by rotarod test; assay type: toxicity; conditions: mouse, in vivo
[3] = target: T1, GABA-A receptor; anion channel (Rattus norvegicus) (UniProt O09028+P15431+P18506+P18508+P19969+P20236+P23574+P23576+P28471+P28473+P30191+P62813+P63079+P63138+Q91ZM7+Q9ES14); experiment: Antagonism (300 uM) induced potentiation of 3 uM Gamma-aminobutyric acid A receptor mediated current by picrotoxin antagonist (alpha-IMGBL) at a dose 3 mM on 5 rat brain cells; assay type: functional, tissue-based; parameters: scale not given: the % may be the effect or the level left
[4] = Protective index, measure of ratio of TD50 and ED50; assay type: functional
Summary of the method: (§1)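 Protective index calculated as TD50 (rotorod) divided by ED50 in the PTZ or MES mouse seizure test.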

Mus musculus [5] = species on record: Mus musculus; experiment: Anticonvulsant activity in mice against pentylenetetrazole (PTZ) induced clonic seizures; assay type: functional
Summary of the method: (§2)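 At least four groups of six mice each. Where these could not be calculated, the […] and lowest all-protected doses are given instead.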

[6] = Protective index, measure of ratio of TD50 and ED50 of MES; assay type: functional; summary of the method: as §1
Mus musculus [7] = species on record: Mus musculus; experiment: Anticonvulsant activity in mice against maximal electroshock (MES) induced tonic hindlimb seizures; assay type: functional; summary of the method: as §2
[8] = target: T1, GABA-A receptor; anion channel (Rattus norvegicus); experiment: Induced percentage potentiation of 3 uM GABA-mediated current at rat brain Gamma-aminobutyric acid A receptor (8 cells); assay type: functional
[9] = Protective index, measure of ratio of TD50 and ED50 of PTZ; assay type: functional; summary of the method: as §1
[10] = target: T1, GABA-A receptor; anion channel (Rattus norvegicus); experiment: Induced percentage potentiation of 3 uM GABA-mediated current at rat brain Gamma-aminobutyric acid A receptor (8 cells) at 1 mM in the presence of 3 mM alpha-IMGBL (picrotoxin antagonist); assay type: functional

Structure (SMILES): O=C1CCCS1 [THIOBUTYROLACTONE]
- IC50 [1]: 0.33 mM

Structure (SMILES): CC(C)(C)C1(C)CCNC1=O (stereo unspecified)
- IC50 [1]: 3.26 mM
- TD50 [2]: > 300 mg/kg

Structure (SMILES): CC1(Cc2ccccc2)CCNC1=O (stereo unspecified)
- IC50 [1]: 0.85 mM

Structure (SMILES): CCC1(C(C)C)CCNC1=O (stereo unspecified)
- IC50 [1]: 2.62 mM
- TD50 [2]: 207 mg/kg

Structure (SMILES): CCC1(Cc2ccccc2)CCNC1=O (stereo unspecified)
- Activity [3]: 98%

Structure (SMILES): CC1CCNC1=O (stereo unspecified)
- TD50 [2]: > 900 mg/kg

Structure (SMILES): CC(C)C1(C)CCNC1=O (stereo unspecified)
- IC50 [1]: 6.86 mM

Structure (SMILES): CCC1(C)CCNC1=O (stereo unspecified)
- IC50 [1]: 12.1 mM

Structure (SMILES): CCC1(c2ccccc2)C(=O)NC(=O)NC1=O [PHENOBARBITAL]
- PI [4]: 4
- ED50 (Mus musculus [5]): 22 mg/kg

Structure (SMILES): O=C1CCCN1 [2-PYRROLIDONE]
- TD50 [2]: > 900 mg/kg

Structure (SMILES): O=C1NCCC12CCCC2
- IC50 [1]: 12.1 mM
- TD50 [2]: 307 mg/kg

Structure (SMILES): CCC1CCNC1=O (stereo unspecified)
- IC50 [1]: 48.1 mM

Structure (SMILES): O=C1NCCC1Cc1ccccc1 (stereo unspecified)
- IC50 [1]: 2.44 mM
- PI [6]: 3.51
- TD50 [2]: 144 mg/kg

Structure (SMILES): CCC1(C)CC(=O)NC1=O (stereo unspecified) [ETHOSUXIMIDE]
- PI [4]: 2.35
- ED50 (Mus musculus [5]): 161 mg/kg

Structure (SMILES): CC1(C)CCNC1=O
- IC50 [1]: 32.4 mM
- ED50 (Mus musculus [7]): > 600 mg/kg
- TD50 [2]: > 600 mg/kg

Structure (SMILES): CCCC(CCC)C(=O)O [VALPROIC ACID]
- PI [4]: 2.12
- ED50 (Mus musculus [5]): 133 mg/kg

Structure (SMILES): CCC1(CC)CCNC1=O
- IC50 [1]: 5.81 mM
- Activity [8]: 137%
- PI [9]: 5.65
- Activity [10]: 108%
- TD50 [2]: 260 mg/kg
